ChEMBL document CHEMBL1157165, “Design and synthesis of dual inhibitors of HIV reverse transcriptase and integrase: introducing a diketoacid functionality into delavirdine” (Bioorg Med Chem, 2008)

Assays:
[1] = Inhibition of HIV reverse transcriptase; design: species or system Human immunodeficiency virus
In short: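 Scintillation proximity assay: beads carry a biotin-linked poly(A) template with oligo(T) primer. Reaction incubated 3 h at 37 °C, stopped with stop buffer, counted 1 min per sample on a beta counter; IC50 reported.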

[2] = Inhibition of HIV integrase expressed in Escherichia coli BL21; design: species or system Human immunodeficiency virus
In short: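 IN made in E. coli BL21(DE3) by IPTG induction. 600 nM IN stock in 10 mM HEPES pH 7.5, 10 mM MnCl2, 1 mM DTT, 10% glycerol, BSA, Brij-35, preincubated with compound or DMSO 10 min at room temperature. Reaction started with annealed 5'-biotin/3'-cy5 duplex (50 nM stock), 2 h at 37 °C. Product captured on streptavidin plate, washed with NaOH denaturing buffer, eluted in formamide, fluorescence read.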

[3] = tested on: Human immunodeficiency virus 1; assay: Antiviral activity against HIV1 by cell-based assay; type: functional, organism-based
In short: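 Cytoprotection assay: CEM-SS cells or human PBMCs mixed with HIV-1 strain IIIB or RF in presence of compound, 6 days. Virus pre-titered to give 70–95% loss of viability in virus-control wells; cell, toxicity and colorimetric controls included. Viability by MTS or XTT dye reduction; EC50 = concentration inhibiting virus replication by 50%.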

Compound	IC50 [1] [µM]	IC50 [2] [µM]	EC50 [3] [µM]
CC(C)Nc1cccnc1N1CCN(C(=O)c2cc3cccc(C(=O)/C=C(\O)C(=O)O)c3[nH]2)CC1	> 100	> 100	> 10
CC(C)Nc1cccnc1N1CCN(C(=O)c2[nH]c3ccc(C(=O)/C=C(\O)C(=O)O)cc3c2Br)CC1	0.12	3.9	0.79
CC(C)Nc1cccnc1N1CCN(C(=O)c2[nH]c3c(C(=O)/C=C(\O)C(=O)O)cccc3c2Br)CC1	> 100	75	> 10
CC(C)Nc1cccnc1N1CCN(C(=O)c2[nH]c3ccc(C(=O)/C=C(\O)C(=O)O)cc3c2Cl)CC1	1.1	4.7	0.98
CC(C)Nc1cccnc1N1CCN(C(=O)c2[nH]c3c(C(=O)/C=C(\O)C(=O)O)cccc3c2Cl)CC1	> 100	> 100	> 10

Now from value to compound:

IC50 [1] [µM]	IC50 [2] [µM]	EC50 [3] [µM]	Compound
0.0059	11	0.52	CC(C)Nc1cccnc1N1CCN(C(=O)c2cc3cc(C(=O)/C=C(\O)C(=O)O)ccc3[nH]2)CC1
0.036	> 100	0.021	CC(C)Nc1cccnc1N1CCN(C(=O)c2cc3cc(NS(C)(=O)=O)ccc3[nH]2)CC1 [DELAVIRDINE]
